Assay [1] is described as follows: Glutathione reactivity assessed as adduct formation of the compound at pH 7.4 and 9.
In assay [2] the target is NACHT, LRR and PYD domains-containing protein 3 (Homo sapiens) (UniProt Q96P20). Description: Irreversible inhibition of His-FLAG- tagged NLRP3-ATPase (unknown origin) at 100 uM preincubated for 55 mins followed by compound wash-out and ATP addition measured after 40 mins by ADP-Glo assay. The procedure, abridged:
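His-FLAG NLRP3 (105 ng/well) captured on anti-FLAG-coated, BSA-blocked wells for 3 h at 4 °C. Compound (100 µM final, 2% DMSO) preincubated 55 min at 37 °C. Wells were washed three times (or not washed), then ATP (250 µM) was added for 40 min at 37 °C. ADP was read by ADP-Glo. Equal protein loading was checked by anti-His ELISA.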
Background: ADP-Glo first removes unused ATP, then detects ADP through luciferase.

Assay [3] relates to Rattus norvegicus. Description: Antiinflammatory activity in DNBS-induced Sprague-Dawley rat colitis model assessed as reduction in DNBS-induced spleen weight increase by measuring increase in spleen weight at 25 mg/kg/day, ig administered as suspension in olive oil for 6 days simulatneously with 6 days of DNBS-challenge measured daily during compound dosing (reference value: 39.3%). The format is functional. More on the design: scale not given: the % may be the effect or the level left. The procedure, abridged:
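Spleen weight was used as an index of systemic inflammation. Rats had intrarectal DNBS (15 mg/0.25 mL 50% ethanol) and 6 days of intragastric dosing: 1 mg/kg/day in 1% methylcellulose, or 12.5–50 mg/kg/day in 0.2 mL olive oil. The spleen was weighed at sacrifice and expressed as percent increase versus control, n = 10.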

The test system of assay [4] is Rattus norvegicus. Description: Antiinflammatory activity in DNBS-induced Sprague-Dawley rat colitis model assessed as DNBS-induced decrease in colonic length at 25 mg/kg/day, ig administered as suspension in olive oil for 6 days simulatneously with 6 days of DNBS-challenge (reference value: -34.4%). In kind it is functional. More on the design: scale not given: the % may be the effect or the level left.

The subject of assay [5] is Rattus norvegicus. Put plainly: Antiinflammatory activity in DNBS-induced Sprague-Dawley rat colitis model assessed as DNBS-induced macroscopic damage score at 12.5 mg/kg/day, ig administered as suspension in olive oil for 6 days simulatneously with 6 days of DNBS-challenge (reference value: 8.6 +/- 0.6). In kind it is functional.
Assay [6] has as its system Rattus norvegicus. Description: Anti-inflammatory activity in DNBS-induced Sprague-Dawley rat colitis model assessed as DNBS-induced TNFalpha levels in colon at 50 mg/kg/day, ig for 6 days simulatneously with 6 days of DNBS-challenge by ELISA (reference value: 5.9 +/- 0.6 pg/mg). In kind it is functional.

NACHT, LRR and PYD domains-containing protein 3 (Homo sapiens), sequence (Q96P20 whole entry, the tested form may be a part): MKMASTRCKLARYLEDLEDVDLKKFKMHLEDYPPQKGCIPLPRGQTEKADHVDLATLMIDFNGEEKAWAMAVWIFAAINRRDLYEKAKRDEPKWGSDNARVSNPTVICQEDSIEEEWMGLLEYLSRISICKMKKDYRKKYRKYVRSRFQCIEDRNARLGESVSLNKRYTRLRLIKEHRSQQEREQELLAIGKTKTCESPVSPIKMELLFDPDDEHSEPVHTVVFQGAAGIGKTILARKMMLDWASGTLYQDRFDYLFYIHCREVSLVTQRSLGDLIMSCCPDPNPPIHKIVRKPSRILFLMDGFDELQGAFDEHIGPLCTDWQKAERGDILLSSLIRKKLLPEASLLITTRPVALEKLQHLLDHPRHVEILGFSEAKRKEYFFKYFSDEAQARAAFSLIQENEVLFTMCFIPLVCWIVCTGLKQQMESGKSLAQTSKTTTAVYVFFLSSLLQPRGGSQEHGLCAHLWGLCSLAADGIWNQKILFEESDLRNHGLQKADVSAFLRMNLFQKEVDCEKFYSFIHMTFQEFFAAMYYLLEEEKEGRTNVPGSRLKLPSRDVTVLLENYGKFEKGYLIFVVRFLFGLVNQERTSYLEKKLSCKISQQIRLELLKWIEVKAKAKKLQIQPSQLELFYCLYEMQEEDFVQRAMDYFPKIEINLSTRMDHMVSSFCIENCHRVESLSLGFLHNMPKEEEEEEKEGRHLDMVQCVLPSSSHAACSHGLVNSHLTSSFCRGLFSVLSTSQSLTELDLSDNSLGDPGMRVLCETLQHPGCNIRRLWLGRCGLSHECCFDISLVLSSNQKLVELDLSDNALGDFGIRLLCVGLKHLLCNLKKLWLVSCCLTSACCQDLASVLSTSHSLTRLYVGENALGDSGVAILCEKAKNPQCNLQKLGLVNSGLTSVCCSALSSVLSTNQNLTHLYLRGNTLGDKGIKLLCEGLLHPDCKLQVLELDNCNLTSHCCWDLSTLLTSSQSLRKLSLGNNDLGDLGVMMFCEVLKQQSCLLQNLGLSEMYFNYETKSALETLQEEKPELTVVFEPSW

Turning to `C=C(Cc1ccccc1Cl)C(=O)OCC`, in assay [1], the Drug metabolism result is on record as “Metabolite not detected”. Further, the inhibition (commonly the percentage by which the read-out fell short of the control) in assay [2] is 40%. The Activity with Rattus norvegicus [3] is on record as 4.3%; in the assay on Rattus norvegicus [4], -13%; in the assay with Rattus norvegicus [6], 2.7 pg/mg. Further, the Activity_index with Rattus norvegicus [5] is 4.7.

The record behind these values is ChEMBL document CHEMBL4014309, “Development of an Acrylate Derivative Targeting the NLRP3 Inflammasome for the Treatment of Inflammatory Bowel Disease” (J Med Chem, 2017).
